Measurements published in article PMC9614283 (Journal of medicinal chemistry, 2017).
Blank lines part the entries; values can stand above or below the compound they belong to.

What was measured:
[1] = target: human recombinant PDE5A1 (Homo sapiens, UniProt O76074); experiment: PDE5 fluorescent; format: biochemical
How it was run: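 Reactions ran 60 min at room temperature with 0.1-0.45 ng PDE5, 100 nM FAM-cGMP or FAM-cAMP substrate and test compound. Binding agent was then added for 60 min at room temperature, and fluorescence was read at ex 485/em 528 nm and converted to polarisation. Each concentration was run in duplicate. Activity was normalised between no compound (100%) and no enzyme and no compound (0%). IC50 came from sigmoidal non-linear regression; values are average ± S.E.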

[2] = target: T1, PDE6C (Homo sapiens, UniProt P51160); experiment: PDE6 fluorescent; format: biochemical; conditions: PDE6C vs PDE5A1
T1 sequence (P51160 whole entry): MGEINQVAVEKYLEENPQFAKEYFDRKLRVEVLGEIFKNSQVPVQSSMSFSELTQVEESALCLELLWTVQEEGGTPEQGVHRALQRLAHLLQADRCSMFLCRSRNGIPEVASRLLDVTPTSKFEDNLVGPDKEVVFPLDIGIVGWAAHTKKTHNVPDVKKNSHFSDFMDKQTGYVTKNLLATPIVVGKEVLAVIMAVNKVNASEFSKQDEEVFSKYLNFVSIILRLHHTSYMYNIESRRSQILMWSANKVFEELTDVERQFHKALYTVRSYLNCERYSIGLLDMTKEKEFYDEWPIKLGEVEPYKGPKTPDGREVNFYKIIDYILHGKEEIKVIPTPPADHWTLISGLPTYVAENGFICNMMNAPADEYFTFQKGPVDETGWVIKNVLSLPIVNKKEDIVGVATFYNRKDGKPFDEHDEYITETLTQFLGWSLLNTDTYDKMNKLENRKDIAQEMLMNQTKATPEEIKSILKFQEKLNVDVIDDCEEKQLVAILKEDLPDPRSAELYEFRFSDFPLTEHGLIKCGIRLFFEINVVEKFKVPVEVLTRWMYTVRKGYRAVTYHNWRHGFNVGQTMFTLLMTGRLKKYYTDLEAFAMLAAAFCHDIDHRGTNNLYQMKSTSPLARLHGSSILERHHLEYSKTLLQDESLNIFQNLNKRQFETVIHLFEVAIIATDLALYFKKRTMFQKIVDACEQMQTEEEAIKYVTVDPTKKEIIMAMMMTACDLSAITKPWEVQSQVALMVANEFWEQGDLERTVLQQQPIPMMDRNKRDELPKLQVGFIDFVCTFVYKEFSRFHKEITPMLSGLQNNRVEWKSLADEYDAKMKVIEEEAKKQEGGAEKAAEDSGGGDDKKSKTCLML

[3] = target: T1, PDE6C; conditions: read-out: PDE6C IC50; recombinant human enzyme; cited from earlier work
[4] = tested on: cGMP levels in the hippocampus of mice; conditions: dosed at 3 mg/kg; cited from earlier work
[5] = tested on: AD mouse models; conditions: pharmacological treatment of two different AD mouse models; cited from earlier work
[6] = tested on: cGMP levels in the hippocampus of mice; experiment: Hippocampal cGMP levels after foot shock; format: in vivo; conditions: WT mice, 3 mg/kg ip, 180 s after foot shock; not significant (p = 0.097)
How it was run: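 Male and female C57Bl6 mice, 2-3 months old (20-25 g), received 3 mg/kg i.p. in 2% DMSO & 2% Tween, or vehicle alone. Foot shock was given 30 min later. Mice were killed by cervical dislocation and decapitation 10 s, 1 min or 3 min after shock. Hippocampi were snap-frozen. cGMP was measured by enzyme immunoassay in duplicate and normalised to BCA protein. n=3 per group; t-test/2-way ANOVA.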

[7] = tested on: hippocampal long-term potentiation (LTP); experiment: Hippocampal slice LTP electrophysiology, acute bath perfusion; format: cell-based, mice; conditions: 50 nM bath perfusion

IC50 [1]: 110 ± 3.3 nM
Compound: COc1ccc(CNc2c3c(nc4ccccc24)CCN(C(C)=O)C3)cc1Cl [17a, 1-(10-((3-Chloro-4-methoxybenzyl)amino)-3,4-dihydrobenzo[b][1,6]naphthyridin-2(1H)-yl)ethan-1-one]

selectivity for PDE5 versus PDE6 [2]: ~ 100 fold
Compound: CCN1Cc2nc3ccc(C#N)cc3c(NCc3ccc(OC)c(Cl)c3)c2C1=O [compound 24a, 9-((3-Chloro-4-methoxybenzyl)amino)-2-ethyl-1-oxo-2,3-dihydro-1H-pyrrolo[3,4-b]quinoline-7-carbonitrile]

Compound: COc1ccc(CNc2c(CO)cnc3c(C4CC4)cc(C#N)cc23)cc1Cl [compound 1]
IC50 [3]: 339 nM
cGMP in the hippocampus of mice [4]: elevation
learning and memory [5]: rescues learning and memory

Compound: COc1ccc(CNc2c3c(nc4ccc(C#N)cc24)CCN(C(C)=O)C3)cc1Cl [compound 6c, 2-Acetyl-10-[(3-chloro-4-methoxybenzyl)amino]-1,2,3,4-tetrahydrobenzo[b][1,6]naphthyridine-8-carbonitrile]
increase of hippocampal cGMP levels [6]: slight increase
effect on LTP in WT slices [7]: did not have any effect
